Consider 2 compounds from ChEMBL document CHEMBL3232843, “Novel pyrrolidine diketopiperazines selectively inhibit melanoma cells via induction of late-onset apoptosis” (J Med Chem, 2014).

Test [1] deals with M14. The test is described as follows: Cytotoxicity against human M14 cells assessed as cell viability after 48 hrs using GF-AFC as substrate by ApoTox-Glo triplex assay. The format is functional, cell-based. The gist of the method:
(§1)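 M14 cells, 1250 per well, in serum-free DMEM, settled 4 h, then given 1:3 serial dilutions. Ionomycin, terfenadine and panobinostat were the controls. Incubated 4, 24, 48 or 72 h at 37 °C. A reagent containing 400 µM GF-AFC (live-cell protease, ex 400/em 505 nm) and 400 µM bis-AAF-R110 (dead-cell protease, ex 485/em 520 nm) was applied for 30 min at 37 °C. Caspase-Glo 3/7 (DEVD) luminescence was then read after 30 min at room temperature.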

Test [2] relates to M14. The test is described as follows: Induction of apoptosis human M14 cells assessed as caspase activity at 100 uM after 4 hrs using DEVD peptide as substrate by ApoTox-Glo triplex assay. The class given is functional, cell-based. The procedure, abridged: as §1
Test [3] concerns SK-MEL-28. In words: Cytotoxicity against human SK-MEL-28 cells expressing B-raf V600E mutant at 10 uM after 48 hrs by hexosaminidase assay. The format is functional. The settings on record: SK-MEL-28, 48 h. The procedure, abridged:
(§2)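 SK-MEL-28 or B16/F10 cells plated in 96-well plates, grown overnight, then treated with 0–50 µM compound for 48 h. Cells washed with PBS, given hexosaminidase substrate for 30 min at 37 °C, then developer. Absorbance read at 405 nm. Percent viability = treated/control absorbance × 100.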

The subject of test [4] is M14. In words: Cytotoxicity against human M14 cells after 72 hrs by CellTiter-Glo luminescence assay. The class given is functional, cell-based. The settings on record: for pIC50: M14, 72 h. The gist of the method:
(§3)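 1250 cells per well in serum-free medium (F12 for CHO-K1 and A549, DMEM for M14). Compounds given as 10-point 1:3 serial dilutions from a 300 µM stock, plus a gefitinib control. Incubated 72 h at 37 °C, 5% CO2. CellTiter-Glo added for 15 min at room temperature, then luminescence read. Viability normalized to media-only wells (0%) and 1% DMSO wells (100%). Run in triplicate.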

The target of test [5] is T1, Protein deacetylase HDAC6 (Homo sapiens) (UniProt Q9UBN7).
T1 sequence (whole entry): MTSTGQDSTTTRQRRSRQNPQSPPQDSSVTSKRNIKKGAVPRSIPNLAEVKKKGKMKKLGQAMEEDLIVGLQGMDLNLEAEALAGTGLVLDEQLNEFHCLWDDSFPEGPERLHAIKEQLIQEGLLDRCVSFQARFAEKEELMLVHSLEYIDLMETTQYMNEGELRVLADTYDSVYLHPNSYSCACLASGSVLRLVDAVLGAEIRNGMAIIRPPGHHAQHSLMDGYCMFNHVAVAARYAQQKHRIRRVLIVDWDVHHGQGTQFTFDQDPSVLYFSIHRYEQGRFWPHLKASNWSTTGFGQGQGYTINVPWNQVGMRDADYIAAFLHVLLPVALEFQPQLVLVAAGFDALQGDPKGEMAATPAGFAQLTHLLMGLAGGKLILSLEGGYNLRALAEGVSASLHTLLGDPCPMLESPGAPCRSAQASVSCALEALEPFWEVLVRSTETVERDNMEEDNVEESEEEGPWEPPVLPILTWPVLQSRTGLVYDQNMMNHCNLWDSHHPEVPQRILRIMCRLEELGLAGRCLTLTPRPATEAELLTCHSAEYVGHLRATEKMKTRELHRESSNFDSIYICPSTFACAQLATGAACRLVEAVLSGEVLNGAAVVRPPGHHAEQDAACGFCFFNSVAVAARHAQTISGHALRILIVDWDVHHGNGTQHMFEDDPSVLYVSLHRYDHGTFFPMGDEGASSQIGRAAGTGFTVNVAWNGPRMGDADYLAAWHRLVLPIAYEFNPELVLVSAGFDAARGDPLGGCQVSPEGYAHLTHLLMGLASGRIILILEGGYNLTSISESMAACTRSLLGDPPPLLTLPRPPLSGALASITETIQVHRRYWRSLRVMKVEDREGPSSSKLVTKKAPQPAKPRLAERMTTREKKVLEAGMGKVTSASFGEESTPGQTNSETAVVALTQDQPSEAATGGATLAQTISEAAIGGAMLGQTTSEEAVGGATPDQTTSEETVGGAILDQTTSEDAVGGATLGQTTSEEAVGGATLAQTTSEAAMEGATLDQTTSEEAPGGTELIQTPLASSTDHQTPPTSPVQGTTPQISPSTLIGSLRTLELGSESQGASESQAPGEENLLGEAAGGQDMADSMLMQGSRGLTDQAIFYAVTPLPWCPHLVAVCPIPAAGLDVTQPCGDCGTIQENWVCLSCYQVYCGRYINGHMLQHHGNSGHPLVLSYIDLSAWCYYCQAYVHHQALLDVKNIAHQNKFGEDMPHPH
The test is described as follows: Inhibition of HDAC6 (unknown origin) up to 100 uM.

Test [6] has as its target Histone deacetylase 1 (Homo sapiens) (UniProt Q13547). The test is described as follows: Inhibition of HDAC1 (unknown origin) up to 100 uM.
The test system of test [7] is M14. The test is described as follows: Cytotoxicity against human M14 cells assessed as cell viability after 48 hrs using bis-AAF-R110 as substrate by ApoTox-Glo triplex assay. The format is functional, cell-based. The procedure, abridged: as §1
The nature of test [8]: Cytotoxicity against mouse B16F10 cells expressing p53 mutant at 10 uM after 48 hrs by hexosaminidase assay. The class given is functional. The settings on record: B16-F10, 48 h. The procedure, abridged: as §2
In test [9] the test system is M14. The test is described as follows: Cytotoxicity against human M14 cells assessed as cell viability at 100 uM after 4 hrs by CellTiter-Glo luminescence assay. The format is functional, cell-based. The gist of the method:
(§4)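 M14 cells, 1250 per well, in serum-free DMEM. Compounds given in 10-point 1:3 dilution series starting at 100 µM; controls were gefitinib, doxorubicin and ionomycin. Incubated at 37 °C, 5% CO2. CellTiter-Glo luminescence read at 4, 24, 48 and 72 h. Viability normalized to media-only wells and 1% DMSO-treated wells.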

Test [10] relates to M14. In words: Cytotoxicity against human M14 cells assessed as cell viability at 100 uM after 4 hrs using GF-AFC as substrate by ApoTox-Glo triplex assay. The format is functional, cell-based. The gist of the method: as §1
Test [11] deals with A549. The test is described as follows: Cytotoxicity against human A549 cells after 72 hrs by CellTiter-Glo luminescence assay. The format is functional, cell-based. The settings on record: A549, 72 h. The procedure, abridged: as §3
In general terms: Cellular ATP, detected with luciferase, serves as a proxy for viable cell number.

Test [12] is described as follows: (§5) Cytotoxicity against mouse B16F10 cells expressing p53 mutant after 48 hrs by hexosaminidase assay. The class given is functional, cell-based. The following applies: B16-F10, 48 h. The gist of the method:
as §2

Another test deals with B16-F10. The description is as §5. The format is functional, cell-based. The procedure, abridged: as §2
In test [13] the test system is M14. The test is described as follows: Induction of apoptosis human M14 cells assessed as caspase activity at 100 uM after 72 hrs using DEVD peptide as substrate by ApoTox-Glo triplex assay. The format is functional, cell-based. The gist of the method:
as §1

Test [14] has as its system M14. In words: Cytotoxicity against human M14 cells assessed as cell viability at 100 uM after 4 hrs using bis-AAF-R110 as substrate by ApoTox-Glo triplex assay. The format is functional, cell-based. The gist of the method:
as §1

Test [15] deals with M14. The test is described as follows: Cytotoxicity against human M14 cells assessed as cell viability at 100 uM after 48 hrs by CellTiter-Glo luminescence assay. The format is functional, cell-based. The gist of the method: as §4
Test [16] has as its system SK-MEL-28. In words: Cytotoxicity against human SK-MEL-28 cells expressing B-raf V600E mutant after 48 hrs by hexosaminidase assay. The class given is functional, cell-based. The gist of the method:
as §2

Test [17] deals with M14. The test is described as follows: Induction of apoptosis human M14 cells assessed as caspase activity at 100 uM after 24 hrs using DEVD peptide as substrate by ApoTox-Glo triplex assay relative to control. The class given is functional. The procedure, abridged:
(§6)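 M14 #5 cells, 1250 per well in serum-free DMEM, pre-incubated 4 h at 37 °C, 5% CO2. Compounds added as 1:3 serial dilutions; incubated 4, 24, 48 and 72 h. Per time point, a reagent containing 400 µM GF-AFC (live-cell protease) and 400 µM bis-AAF-R110 (dead-cell protease) was added for 30 min at 37 °C, then fluorescence was read. Caspase-Glo 3/7 was added next, 30 min at room temperature, then luminescence.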

Test [18] concerns the target Histone deacetylase 2 (Homo sapiens) (UniProt Q92769). The test is described as follows: Inhibition of HDAC2 (unknown origin) up to 100 uM.
For test [19], the system named is M14. The test is described as follows: Cytotoxicity against human M14 cells assessed as cell viability at 100 uM after 24 hrs by CellTiter-Glo luminescence assay. The class given is functional, cell-based. The procedure, abridged: as §4
The test system of test [20] is M14. In words: Induction of apoptosis human M14 cells assessed as caspase activity at 100 uM after 48 hrs using DEVD peptide as substrate by ApoTox-Glo triplex assay relative to control. The class given is functional. The gist of the method: as §6
Test [21] is described as follows: Cytotoxicity against CHOK1 cells after 72 hrs by CellTiter-Glo luminescence assay. The format is cell-based. The settings on record: Cricetulus griseus, CHO-K1, 72 h. The procedure, abridged:
as §3

For test [22], the system named is A549. The test is described as follows: Selectivity ratio of IC50 for human M14 cells over IC50 for human A549 cells. The format is functional. The gist of the method:
(§7)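 Ratio of 72 h CellTiter-Glo IC50 values between the stated cell lines. Each IC50 comes from a 10-point 1:3 dose–response series and is the mean of three experiments ± standard deviation.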

A further test has as its system CHO-K1. In words: Selectivity ratio of IC50 for human M14 cells over IC50 for CHOK1 cells. The class given is functional. The gist of the method: as §7

pIC50: −log10 of the molar value. Active and inactive are the calls of the source. No cut-off for these calls is given here.

Chain of Histone deacetylase 2 (Homo sapiens) (Q92769 whole entry): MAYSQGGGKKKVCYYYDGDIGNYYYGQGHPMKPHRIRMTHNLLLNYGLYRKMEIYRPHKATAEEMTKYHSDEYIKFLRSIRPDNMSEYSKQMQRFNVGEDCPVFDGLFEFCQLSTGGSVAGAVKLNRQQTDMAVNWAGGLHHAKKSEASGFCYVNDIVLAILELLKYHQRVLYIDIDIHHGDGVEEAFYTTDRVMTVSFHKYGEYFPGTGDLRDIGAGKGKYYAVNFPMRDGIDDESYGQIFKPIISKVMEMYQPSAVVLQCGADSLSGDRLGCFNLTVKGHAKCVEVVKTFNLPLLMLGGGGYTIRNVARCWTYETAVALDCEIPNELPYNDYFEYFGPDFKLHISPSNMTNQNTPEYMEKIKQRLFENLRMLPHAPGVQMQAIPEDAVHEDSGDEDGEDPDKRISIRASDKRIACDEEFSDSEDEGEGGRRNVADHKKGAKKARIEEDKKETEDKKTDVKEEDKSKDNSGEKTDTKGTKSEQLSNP
Chain of Histone deacetylase 1 (Homo sapiens) (Q13547 whole entry): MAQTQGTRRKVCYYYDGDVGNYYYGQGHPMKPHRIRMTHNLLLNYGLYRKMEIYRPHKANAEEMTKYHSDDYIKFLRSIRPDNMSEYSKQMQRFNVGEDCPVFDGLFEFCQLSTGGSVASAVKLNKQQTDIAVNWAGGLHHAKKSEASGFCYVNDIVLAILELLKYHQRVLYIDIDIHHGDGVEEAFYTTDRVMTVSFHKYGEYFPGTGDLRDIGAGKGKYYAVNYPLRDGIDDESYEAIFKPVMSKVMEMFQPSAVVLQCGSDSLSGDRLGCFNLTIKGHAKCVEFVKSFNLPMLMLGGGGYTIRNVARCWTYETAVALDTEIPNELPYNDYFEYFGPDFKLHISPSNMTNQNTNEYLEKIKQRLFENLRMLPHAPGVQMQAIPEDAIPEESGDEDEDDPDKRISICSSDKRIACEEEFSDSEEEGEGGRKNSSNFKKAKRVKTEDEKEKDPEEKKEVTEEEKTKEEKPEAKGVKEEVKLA

Take `O=C1NC[C@H](Cc2ccccc2)N(C[C@@H]2CCCN2C[C@@H](CC2CCCCC2)N2C[C@H](Cc3ccc(O)cc3)N(CCc3ccccc3)C(=O)C2=O)C1=O`: the Activity result was “Dose-dependent effect” in the test with M14 [1], “Dose-dependent effect” in the test with M14 [7], 550% in the test with M14 [17] and 400% with M14 [20]. The result in the test with M14 [2], in the test on M14 [9], in the test on M14 [10], in the test on M14 [13] and in the test on M14 [14] was inactive. Besides, the inhibition at 10 µM (with SK-MEL-28 [3]; in [8]) was 100% in each case. The inhibition result in the test with M14 [4], in the test on B16-F10 and with SK-MEL-28 [16] was “Dose-dependent effect” throughout. The pIC50 (in general, the IC50 on a negative log10 scale, so that one unit is a factor of ten) in the test on M14 [4] is 5.44; in the test with A549 [11], under 4.00; in test [12] it was 5.57; in the test with SK-MEL-28 [16] (SK-MEL-28, 48 h), 6.25; in test [21] it was under 4.00. For the same compound, the inhibition entry in test [5], in test [6] and in [18] was “inactive” each time. Besides, the outcome with M14 [15] and in the test with M14 [19] was Active.
For the compound `CCC[C@H]1CNC(=O)C(=O)N1C[C@@H]1CCCN1C[C@@H](CC1CCCCC1)N1C[C@H](Cc2ccc(O)cc2)N(CCc2ccccc2)C(=O)C1=O`, the negative-log IC50 (pIC50) is 5.06 with M14 [4], 4.28 in the test on A549 [11] and under 4.00 in test [21]. The figures for the “Ratio IC50” value with A549 [22] and in the test with CHO-K1 were 5 and over 10, respectively.
